According to ChEMBL document CHEMBL4513216, “Probing the Open Global Health Chemical Diversity Library for Multistage-Active Starting Points for Next-Generation Antimalarials” (ACS Infect Dis, 2020):

Assay: Toxicity liver stage against HepG2, at 10uM
Type: cell-based
Set-up: test concentration 10 uM, cell line HepG2-A16-CD81EGFP
Settings: human, HepG2-A16-CD81EGFP cells; read-out: INHIBITION
How it was run: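 Uninfected HepG2-A16-CD81EGFP cells, 3 × 10^3 per well, 1536-well, plated on prespotted compound at 10 μM final, parasite-free screening media added to match infected plates; puromycin 10 μM positive, DMSO 0.5% negative; run in parallel with 48 h PbLuc assay at 37 °C, 5% CO2; viability by CellTiter-Glo luminescence, normalized to controls.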
`COc1cccc(OCCNCc2ccccc2)c1` showed a cytotoxicity at 10 µM of 10.7%. In the case of `COCCN1C(=O)CO[C@H]2CN(CCCc3ccccc3)C[C@H]21`, the cytotoxicity at 10 µM is reported as 52.8%. In the case of `CCC(C)[C@H](NC(=O)c1ccc(F)cc1-n1cnnn1)C(=O)OC` (stereo partly specified), the cytotoxicity at 10 µM is reported as 5.55%. `O=C1CSC(c2ccncc2)c2c(n(C3CCOCC3)[nH]c2=O)N1` (stereo unspecified) gave a cytotoxicity at 10 µM of -19.4%. Molecule `CCOC(=O)NCCC(O)c1ccoc1` (stereo unspecified) has a cytotoxicity at 10 µM of -10.5%. `O=C(Cc1ccccc1Cl)Nc1cnn(C2CCOC2)c1` (stereo unspecified) gave a cytotoxicity at 10 µM of 2.63%. For `CC(=O)N1CCC2(CCN(CC3CCCCC3)C2)CC1`, the cytotoxicity at 10 µM was 2.05%. `CN(C)CCN1C(=O)CCC12CCCN(C(=O)CC1CC1)CC2` (stereo unspecified) gave a cytotoxicity at 10 µM of -1.48%. `N#Cc1cccc(CN2CCC3(CC(C(=O)NCC4CC4)=NO3)C2)c1` (stereo unspecified) gave a cytotoxicity at 10 µM of 8.73%. In the case of `CC(=O)N1CC[C@@H]2O[C@@H](COCC(=O)N3CCCC3)CC[C@@H]21`, the cytotoxicity at 10 µM is reported as -7.73%. Work on `COc1ncccc1C(=O)N1CC[C@H]2C[C@H](c3ccncn3)O[C@@H]2C1` yielded a cytotoxicity at 10 µM of 9.4%. In the case of `COCCNCc1ccc(OCC(=O)NC(C)(C)C)cc1`, the cytotoxicity at 10 µM is reported as -8.08%. `COCC(=O)NC(Cc1cc(N(C)C)nc(C2CC2)n1)c1ccccc1` (stereo unspecified) showed a cytotoxicity at 10 µM of 3.03%. For `COCC(=O)N[C@@H]1CN(Cc2ccc3c(c2)OCCO3)C[C@H]1O`, the cytotoxicity at 10 µM was -27.1%. With `Cc1ccc(C(=O)N2Cc3ccccc3OC3(CCOCC3)C2)cn1` the cytotoxicity at 10 µM was -25.8%. In the case of `Cc1nc2ccccn2c1CC(=O)N[C@@H]1CC[C@@H](N2CCOCC2)[C@@H]1O`, the cytotoxicity at 10 µM is reported as -1.68%. `Cc1nc(C2CCCN2C(=O)COc2ccccc2)ncc1C(N)=O` (stereo unspecified) gave a cytotoxicity at 10 µM of -19.1%. `Cc1cc(CCC(N)=O)cc(C2CCCN2Cc2cnc(C)nc2)n1` (stereo unspecified) gave a cytotoxicity at 10 µM of -26.1%. Work on `COc1ccccc1CN1CCC(c2nn(CCN)c3nccnc23)C1` (stereo unspecified) yielded a cytotoxicity at 10 µM of -32.7%. `COc1ccc(CN(C)[C@@H]2CN(C(=O)c3cccnc3)C[C@H]2O)cc1` gave a cytotoxicity at 10 µM of 10.9%. With `C=Cn1ncc(CN2C[C@@H]3CCCN3C[C@H]2Cc2ccccc2)c1C` the cytotoxicity at 10 µM was -18.5%. `CCc1cc(O)nc(C2CCCN2C(=O)c2cc(CC)on2)n1` (stereo unspecified) showed a cytotoxicity at 10 µM of -12.6%. For `NC(=O)CN1CCCC1c1csc(Nc2cnccn2)n1` (stereo unspecified), the cytotoxicity at 10 µM was -11.2%. For `COc1cccc(SCCCn2cnc3c(N)ncnc32)c1`, the cytotoxicity at 10 µM was 11.7%. Molecule `Cn1c(C2CC2)nc2c1CCN(CC(=O)NC1CCCCNC1=O)C2` (stereo unspecified) has a cytotoxicity at 10 µM of 3.73%. `CCC(c1ccccc1)N1CCN(CCO)CC1` (stereo unspecified) showed a cytotoxicity at 10 µM of -1.19%. For `COCCN1CCN(CC2CCCCO2)CC1` (stereo unspecified), the cytotoxicity at 10 µM was 6.29%. `COC(=O)CC1CN(Cc2ccn(-c3ccc(F)cc3)n2)CCO1` (stereo unspecified) showed a cytotoxicity at 10 µM of -7.83%. `N#Cc1cccnc1NCc1cccnc1N1CCCCC1` showed a cytotoxicity at 10 µM of -48.3%. `CCCC(=O)NCc1cccc(C(=O)OC)c1` gave a cytotoxicity at 10 µM of 5.99%. Molecule `COC(=O)C(C)N(Cc1cc(C)on1)C1CC1` (stereo unspecified) has a cytotoxicity at 10 µM of 0.91%. For `O=C(NCCc1nnc[nH]1)Nc1cccc(SC(F)F)c1`, the cytotoxicity at 10 µM was -42.4%. `Cc1nc(C)c(S(=O)(=O)NC(=O)c2sccc2C)s1` showed a cytotoxicity at 10 µM of 0.25%. Molecule `COCc1nc(CNc2cc(C)on2)cs1` has a cytotoxicity at 10 µM of 4.05%. For `CCOc1cccc(C(=O)N(CCC#N)Cc2ccccn2)c1`, the cytotoxicity at 10 µM was 5.42%. `CCC(CNC(=O)c1ccco1)N1CCc2ccccc2C1` (stereo unspecified) gave a cytotoxicity at 10 µM of 18.3%. Molecule `CN(Cc1ccc(C#N)cc1)C(=O)c1ccnc(OC2CCC2)c1` has a cytotoxicity at 10 µM of 7.59%. Work on `COc1cccc(C2CCCN2Cc2nnnn2C2CC2)c1` (stereo unspecified) yielded a cytotoxicity at 10 µM of 4.17%. Molecule `CN(Cc1cnn(C)c1)S(=O)(=O)N1CCCC1c1ccco1` (stereo unspecified) has a cytotoxicity at 10 µM of -5.78%. In the case of `CCNC(=O)N1CCC(NC(=O)NCCc2ccc(C)cc2C)C1` (stereo unspecified), the cytotoxicity at 10 µM is reported as -44.6%. In the case of `Cc1ccc(OCC(C)NS(=O)(=O)N(C)C)cc1` (stereo unspecified), the cytotoxicity at 10 µM is reported as 8.81%. Molecule `CS(=O)(=O)NCCN(CCCO)C1CCc2ccccc21` (stereo unspecified) has a cytotoxicity at 10 µM of 3.09%. `COc1ccc(-c2noc(C(CC(C)C)N3CCCCC3=O)n2)cn1` (stereo unspecified) gave a cytotoxicity at 10 µM of -54.2%. Work on `N#CCSCCCN1CCC(C(=O)N2CCCCCC2)CC1` yielded a cytotoxicity at 10 µM of 5.37%. `CC(C)n1cc(CN2CCCN(C(=O)c3ccc[nH]3)CC2)cn1` showed a cytotoxicity at 10 µM of 3.59%. Molecule `CCOC1CCC2(CCN(C(=O)c3c[nH]cn3)CC2)c2ccccc21` (stereo unspecified) has a cytotoxicity at 10 µM of 7.5%. `O=C(NCCc1cccc(F)c1)c1nc2c(s1)CCCN2C(=O)C1CC1` gave a cytotoxicity at 10 µM of -91.4%. Molecule `Cc1noc([C@H]2CC[C@@H]3[C@@H](CCN3c3ncccn3)O2)n1` has a cytotoxicity at 10 µM of 3.06%. For `COC[C@@H]1CCC[C@@]12CN(C(=O)N1CCCC1)CCO2`, the cytotoxicity at 10 µM was -101%. `c1cc(CN2CC[C@H]3O[C@@H](COCC4CCOCC4)CC[C@H]32)ccn1` gave a cytotoxicity at 10 µM of -69.8%. Molecule `CNC(=O)[C@@]12CCO[C@@H]1CCN(S(=O)(=O)c1ccccc1F)C2` has a cytotoxicity at 10 µM of -71.2%. For `COc1cc(-c2cnnc(NCCSC)n2)cc(OC)c1OC`, the cytotoxicity at 10 µM was 3.98%. With `COc1ncccc1-c1cc(C(N)=O)ccn1` the cytotoxicity at 10 µM was 7.81%. In the case of `O=C(Nc1ccccc1N1CCOC1=O)N1CCSCC1`, the cytotoxicity at 10 µM is reported as 3.15%. Work on `COCCN1CCN(Cc2ccc(Cl)cc2)[C@H]2CS(=O)(=O)C[C@H]21` yielded a cytotoxicity at 10 µM of -4.01%. `CN(C)Cc1ccccc1CN(C)c1ncnc2[nH]ccc12` gave a cytotoxicity at 10 µM of 8.11%.
